Rows were chosen to be rich in hits. Some 4.8% of all compounds tested hit in one or more screens of this group.
HSF1 inh: HSF1 inhibition | NIH3T3-HGL HSE-luciferase, MG132-induced, luminescence 8 h; stronger effect = lower value | activity change, negative = inhibition, % at 7.5 µM (by protocol) | 300,000 tested, 0.77% active;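 active = more than half of replicate wells show activity change below -50%, luminescence cut by over half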;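 note: luciferase reports HSF-1 transcriptional activity via heat shock element; 0% = median of DMSO wells and -100% = zero luminescence signal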
T cruzi repl: blocks replication of Trypanosoma cruzi; T. cruzi beta-gal in NIH3T3, luminescence, 90 h; inhibition, % (concentration not given with the values); 300,000 tested, 1.4% active;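 active = mean inhibition across valid replicates above about 55%, limit read from the data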;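 note: signal also drops with host cell toxicity which is not excluded here; 0% = plate median of DMSO wells and 100% = zero luminescence signal; higher percent means less beta-gal luminescence so fewer parasites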
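Material: NIH/3T3 host cells with β-galactosidase reporter T. cruzi; Input: 5,000 host fibroblasts per well; Medium: DMEM, 2% fetal bovine serum; Compound: 50 nL DMSO compound solution per well; Schedule: 3 h host attachment, then at least 90 h co-culture; Detection: luminescent β-galactosidase signal after 60 min lysis.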
HSF-1 act: increases HSF-1 driven luciferase reporter signal; 300,000 tested, 1.7% active; NIH3T3-HGL HSF-1 luciferase reporter, MG132, 8 h; 100% = twice DMSO control signal; AID 504408; activation, % at 9 µM;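 active = mean replicate activation of at least 50% with a set share of replicates each reaching 50%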;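 note: 0% = median of the neutral control wells and 100% = twice that signal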
697 NFkB inh: inhibitors of the PMA/ionomycin-induced NF-kB reporter in 697 B cells. 697 B-cell NF-kB luciferase reporter, 16 h. inhibition, % at 4 µM. 330,000 tested, 0.33% active; in the data active = inhibition above about 35%
Jurkat NFkB inh: lowers PMA/ionomycin-induced NF-kB signal in Jurkat cells | PMA/ionomycin-induced NF-kB luciferase reporter, luminescence | inhibition, % at 4 µM | 330,000 tested, 0.53% active | AID 435003; in the data active = inhibition above about 50%
GPR7 antagonist: antagonists of human GPR7 (neuropeptides B/W receptor 1); GPR7-expressing cells, fluorescence antagonist assay; inhibition, % at 4.4 µM; 290,000 tested, 1.1% active; AID 1861; in the data active = inhibition above about 16%, passing the limit was not always enough;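 note: cells stimulated with the agonist NPW; 0% = agonist with vehicle and 100% = vehicle without agonist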
Target sequence (P48145 whole entry, looked up): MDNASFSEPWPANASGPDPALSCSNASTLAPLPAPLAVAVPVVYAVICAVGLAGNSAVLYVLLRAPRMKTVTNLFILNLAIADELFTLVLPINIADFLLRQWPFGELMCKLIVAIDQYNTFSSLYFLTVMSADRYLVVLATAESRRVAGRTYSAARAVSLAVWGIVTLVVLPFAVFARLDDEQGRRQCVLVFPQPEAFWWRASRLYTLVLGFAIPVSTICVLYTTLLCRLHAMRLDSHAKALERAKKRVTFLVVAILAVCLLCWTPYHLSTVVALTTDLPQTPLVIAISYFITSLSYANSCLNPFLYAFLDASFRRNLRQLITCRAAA
GPR7 antag conf: confirmation of human GPR7 antagonists; shares compounds with GPR7 antagonist; 2,400 tested, 52% active; GPR7-expressing cells, calcium fluorescence antagonist mode; inhibition, % at 4.4 µM; in the data active = inhibition above about 24%;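 note: stimulated with the GPR7 agonist NPW; 0% = agonist plus vehicle and 100% = vehicle alone without agonist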
MCHR1 antag: MCHR1 (human) antagonism in GPR7 counter-screen | shares compounds with GPR7 antagonist | MCHR1-expressing cells, fluorescence antagonist assay | inhibition, % at 4.4 µM | 2,400 tested, 62% active; in the data active = inhibition above about 22%;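 note: 0% = vehicle with agonist and 100% = vehicle without agonist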
* marks the source's active call; other numbers are inactive results; ? = inconclusive; . = no result shown.

SMILES | HSF1 inh | T cruzi repl | HSF-1 act | 697 NFkB inh | Jurkat NFkB inh | GPR7 antagonist | GPR7 antag conf | MCHR1 antag
COC(=O)NCC(c1cccnc1)N1CCN(c2ccccc2)CC1 (stereo not drawn) | 5 | 27 | -6 | 13 | 7 | -3 | . | .
O=C(N/N=C/c1ccncc1)c1ccccc1OCc1ccc(Br)cc1 | 6 | 71* | 26 | -5 | 3 | 31* | 25* | 43*
CC1(C)Cc2c(cnn2-c2ccc(F)cc2)C(NC(=O)C2=NNC(=O)CC2)C1 (stereo not drawn) | 5 | 2 | 16 | -24 | -18 | 1 | . | .
CC(/C=C/c1ccco1)=N/NC(=O)c1ccccc1Cl | 27 | -25 | ? | -50 | -15 | 11 | . | .
CC(C)(CO)NCc1c(OCc2ccc(Cl)cc2)ccc2ccccc12 | 0 | 33 | 45 | -14 | -9 | 32* | 27* | 15
CC(c1ccco1)N(C(=O)c1ccccc1NS(=O)(=O)c1ccc(Cl)c([N+](=O)[O-])c1)c1ccccn1 (stereo not drawn) | 7 | 6 | 15 | -27 | -2 | 24* | 12 | 31*
COC(=O)[C@@H](Cc1c[nH]c2ccccc12)NC(=O)CCC(=O)c1ccc(Br)cc1 | 0 | -1 | -9 | 13 | -9 | . | . | 14
COc1ccc(C(=O)Nc2nc3ccccc3[nH]2)cc1 | -7 | 5 | 21 | -128 | -28 | -12 | . | .
CC1(c2ccc(OC(F)F)cc2)NC(=O)N(CC(=O)Nc2ccc(F)cc2)C1=O (stereo not drawn) | 7 | -1 | -5 | 8 | 0 | 43* | 54* | 48*
Cc1onc(-c2cccc(Cl)c2Cl)c1C(=O)O/N=C(\N)c1ccc([N+](=O)[O-])o1 | 9 | 78* | 25 | -2 | 21 | 31* | 45* | 55*
C/C(=N\NC(=O)c1ccc2c(c1)OCO2)c1ccc(NC(=O)CCCC(=O)O)cc1 | 7 | -6 | 2 | -6 | -7 | 22* | 4 | 8
Cc1cc(C)nc(N/N=C/c2ccccc2Cl)n1 | 7 | -11 | 25 | -15 | -23 | 23* | 2 | 8
O=S1(=O)CCN2C(Cc3ccc(SC(F)F)cc3)=CSC2=N1 | 3 | 1 | 1 | -4 | 11 | 24* | 17 | 12
O=[N+]([O-])c1cccc(S(=O)(=O)N2CCCCC2)c1 | -5 | 6 | -2 | 5 | 5 | -6 | . | .
CC(C)CS(=O)(=O)C1=NN2C(=N)/C(=C\c3ccc(OC(=O)c4ccco4)cc3)C(=O)N=C2S1 | -4 | -4 | 9 | -8 | 0 | 43* | 42* | 34*
O=C(NCC1CC1(Cl)Cl)Nc1ccc(Cl)c(Cl)c1 (stereo not drawn) | 26 | 20 | 34 | -28 | -67 | 33* | 13 | 58*
COc1ccc(NC(=O)CCS(=O)(=O)c2ccccc2Cl)cc1S(=O)(=O)Nc1ccc(Cl)cc1 | -5 | 9 | -14 | -28 | 3 | 25* | 23 | 25*
Cc1cccn(Cc2c(Cl)cccc2Cl)c1=O | 15 | -13 | 28 | 20 | -2 | . | . | .
O=C(OCC(=O)N1N=C(c2ccc(Cl)cc2)CC1c1ccco1)c1cncc(Br)c1 (stereo not drawn) | . | . | . | -10 | 14 | . | . | .
O=C(COc1ccccc1F)N1CCc2ccccc2C1 | 23 | -16 | 38 | -12 | -9 | 26* | 34* | 35*
Cc1cc(=O)[nH]c(SCC(=O)Nc2c(C)n(C)n(-c3ccccc3)c2=O)n1 | . | . | . | 4 | -3 | . | . | .
Cc1ccc(Cn2c(=S)[nH]c3ccc(N4CCOCC4)cc3c2=O)o1 | 37 | -9 | 45 | 8 | 2 | -1 | . | .
CC(C)[C@H](NC(=O)c1ccccc1)C(=O)OCC(=O)c1c(N)n(C)c(=O)n(C)c1=O | . | . | . | -2 | -8 | . | . | .
CCOC(=O)C1(P(=O)(c2ccc(Cl)cc2)c2ccc(Cl)cc2)CCC1 | 6 | 5 | -14 | -53 | -7 | 25* | 9 | 4
Cc1ccc(S(=O)(=O)CCc2nc3ccccc3[nH]2)cc1 | 0 | -3 | -12 | 16 | 6 | -1 | . | .
SMILES | HSF1 inh | T cruzi repl | HSF-1 act | 697 NFkB inh | Jurkat NFkB inh | GPR7 antagonist | GPR7 antag conf | MCHR1 antag
Cc1cc(Br)cc(Br)c1OCC(=O)NNC(=O)Nc1ccccc1 | 2 | -26 | -1 | 14 | 10 | . | . | .
Cc1ccc(OCc2ccc(C(=O)O)o2)cc1C | 10 | -12 | 45 | -130 | -24 | 9 | . | .
CCO/N=C(\N)c1[nH]ncc1Br | -1 | -9 | 6 | 10 | 9 | -9 | . | .
O=C(CC(O)(c1ccccc1)C(F)(F)F)c1cccs1 (stereo not drawn) | -9 | -1 | -1 | -12 | -4 | -11 | . | .
Cc1ccc(S(=O)(=O)N(Cc2ccc(F)cc2)Cc2ccco2)cc1 | 14 | 31 | 15 | -5 | 9 | 32* | 30* | 58*
CN(Cc1cnn(Cc2ccccc2)c1)C(=O)c1cccc(S(=O)(=O)N2CCOCC2)c1 | . | . | . | -8 | 21 | . | . | .
Cc1ccc(CS(=O)(=O)Cc2ccc(C(=O)NC3CCCC3)o2)cc1 | 4 | -20 | 2 | -1 | -15 | -5 | . | .
COc1ccccc1CNCC(O)Cn1c2ccccc2c2ccccc21 (stereo not drawn) | -5 | 46 | 15 | 0 | 9 | 37* | 68* | 73*
COc1ccccc1N1CCN(C(c2ccc(F)cc2)c2nnnn2C(C)C)CC1 (stereo not drawn) | 1 | 15 | 7 | . | . | 43* | 22 | 12
CCN1CCN(C(c2ccccc2OC)c2nnnn2C2CCCCC2)CC1 (stereo not drawn) | -4 | 5 | -22 | -5 | -22 | 30* | 7 | 8
COc1ccc(Cl)cc1N(C(=O)c1ccco1)C(C(=O)NC1CCCC1)c1ccco1 (stereo not drawn) | 11 | 16 | 23 | -70 | -79 | 29* | 28* | 22*
CCC(C)[C@H](NC(=O)[C@@H]1CSC2c3ccccc3C(=O)N21)C(=O)NCc1ccco1 (stereo partly drawn) | -1 | 1 | -3 | 3 | 7 | -5 | . | .
Cc1ccc(C)c(CN2CCC(CNC(=O)Nc3ccc(F)c(Cl)c3)CC2)c1 | 5 | 47 | 6 | 12 | 20 | 38* | 40* | 68*
Nc1c(-c2ccccc2)cnn1-c1cccc(Cl)c1 | 27 | -6 | 45 | -136 | -120 | 25 | . | .
CCCCCOc1ccc(OC(=O)c2ccncc2)cc1 | 4 | 31 | 24 | -99 | -22 | 27* | 1 | -4
